ATG4B inhibitor: inhibitors of human ATG4B cysteine protease | Q9Y4P1 | ATG4B cleavage of LC3-PLA2, NBD-HPC fluorescence, 1 h | inhibition, % at 8.33 µM | 340,000 compounds, 0.51% hits | AID 504462; in the data active means inhibition above about 40%
UCH37 inh: inhibitors of human deubiquitinating enzyme UCH37; Q9Y5K5; purified proteasome/UCH37, Ub-AMC cleavage fluorescence; inhibition, % (test concentration not listed); 330,000 compounds, 0.33% hits;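 active means mean inhibition over replicate wells above about 20%, limit read from the data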;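 further: 0% = compound-free wells with enzyme and 100% = wells lacking proteasome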
Target sequence (Q9Y5K5 whole entry, looked up): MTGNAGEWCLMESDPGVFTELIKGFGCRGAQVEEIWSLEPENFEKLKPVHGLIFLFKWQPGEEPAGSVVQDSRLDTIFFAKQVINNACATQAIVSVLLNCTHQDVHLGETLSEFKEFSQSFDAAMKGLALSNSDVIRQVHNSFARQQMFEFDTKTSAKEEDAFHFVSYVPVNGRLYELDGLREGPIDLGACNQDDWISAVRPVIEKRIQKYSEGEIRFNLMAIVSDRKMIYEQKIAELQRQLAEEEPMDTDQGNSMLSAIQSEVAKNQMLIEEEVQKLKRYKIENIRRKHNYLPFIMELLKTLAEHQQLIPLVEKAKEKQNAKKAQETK
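Signal – fluorescence, ex 355 nm, em 460 nm · System – Proteasome-bound UCH37 · Input – 0.15 nM proteasome as dispensed · Timing – 30 min preincubation with enzyme, 25 min cleavage at room temperature · Read-out basis – percent inhibition of cleavage signal versus uninhibited and no-proteasome wells · Medium – Tris-HCl pH 7.4 with ATP-MgCl2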
Tb MetRS inh: blocks T. brucei methionyl-tRNA synthetase activity; purified T. brucei MetRS, ATP depletion, Kinase-Glo luminescence; inhibition, % at 11.9 µM; 360,000 compounds, 0.4% hits; AID 624268;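 active means inhibition above a per-plate cutoff of the control wells' mean inhibition plus 3 SD, cut at about 5.5% in these data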;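 further: 0% = DMSO wells median and 100% = median of wells with control inhibitor compound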
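technique = Kinase-Glo luminescence, ATP depletion format | system = purified MetRS (methionyl-tRNA synthetase) enzyme from Trypanosoma brucei | timing = 15 min preincubation, 2 h reaction, all 25 °C | evaluation = percent inhibition versus plate control medians | dosing = single dose, 11.9 µM final nominal, 0.9% final DMSO | also added = substrates ATP, L-methionine and bulk Escherichia coli tRNA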
Rin1-Abl PPI inh: inhibitors of human Rin1-Abl protein interaction; 360,000 compounds, 0.4% hits; P00519+Q13671; TR-FRET Rin1/Abl binding, biochemical; inhibition, % at 7.35 µM; in the data active means inhibition above about 5%, passing the limit was not always enough
ATG4B conf: confirmation of human ATG4B inhibitors | inhibition, % at 8.33 µM | ATG4B protease fluorescent substrate cleavage assay | AID 504757 | shares compounds with ATG4B inhibitor | 320 compounds, 92% hits; in the data active means inhibition above about 39%
PLA2 counter: inhibits human PLA2, flagging false ATG4B inhibitors. shares compounds with ATG4B inhibitor. purified PLA2, NBD-C6-HPC fluorescence, 45 min. inhibition, % at 8.33 µM. 1,600 compounds, 66% hits; in the data active means inhibition above about 50%
Target sequence (P04054 whole entry, looked up): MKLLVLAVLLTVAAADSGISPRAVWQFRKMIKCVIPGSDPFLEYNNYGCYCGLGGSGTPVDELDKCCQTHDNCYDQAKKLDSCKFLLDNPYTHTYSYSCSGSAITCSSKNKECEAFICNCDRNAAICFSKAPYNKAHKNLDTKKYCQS
Active calls of the source: *; i = inactive; . = no result given. This is a sample that favours compounds with a hit; in the whole collection about 1.4% have one here.

SMILES	ATG4B inhibitor	UCH37 inh	Tb MetRS inh	Rin1-Abl PPI inh	PLA2 counter	others
S=C(NCc1ccccc1)NCC1COc2ccccc2O1 (stereo not given)	52.8*	1.8	0.1	-2.4	61.1*
CN1CCN(C2=C(NS(=O)(=O)c3cccs3)C(=O)c3ccccc3C2=O)CC1	-4.0	8.8	-0.6	-9.6	.
COc1ccc2oc(-c3ccncc3)cc(=O)c2c1	1.0	-103.2	-0.1	1.4	.
O=C(NNc1cc(C(F)(F)F)nc2ccccc12)Nc1cccc(Cl)c1	85.3*	6.9	0.7	1.0	84.7*
O=C(NCCc1ccccc1Cl)c1cc(COc2ccc(F)cc2F)on1	45.6*	3.1	-0.1	-2.2	55.3*
C#CCNC(=O)C1=C[C@H](c2coc3ccccc3c2=O)C[C@H](OCCCCO)O1	-6.0	-0.3	0.3	1.6	.
C(#Cc1ccccc1)C[N+]1(CC#Cc2ccccc2)CCCC1	-3.6	7.9	0.0	-2.6	.
CC(=O)Nc1ccc(N=Cc2c(O)c(C(=O)Nc3ccccc3)cc3ccccc23)cc1	30.1	14.4	.	.	.
CCCCC1=CC2=CC(=O)C(C)(OC(=O)CCc3ccccc3)C(=O)C2=CO1 (stereo not given)	41.6*	0.8	-0.1	4.4	68.9*
N#C/C(=C/c1ccc(N2CCOCC2)o1)C(=O)Nc1ccccc1	-5.4	19.3	-1.0	-34.0	.
O=c1oc2ccccc2cc1-c1csc(NN=C2CCCCC2)n1	40.5*	-27.1	0.0	-3.3	65.9*
CCCS(=O)(=O)NC(=O)C1(C)CCN(C(=O)c2oc3ccccc3c2C)C1 (stereo not given)	.	.	-0.1	-2.1	.
C=CCN=C1CC(C)(C)CC(=O)/C1=C(/O)CCC(=O)OC	-12.8	2.3	-0.3	-0.9	.
Cc1ccc(-n2c(Cc3cccn3C)nnc2SCC(=O)N2CCc3ccccc32)cc1	51.5*	0.4	-0.7	2.5	47.9
COc1ccc(CNC(=O)c2sc(=S)n(-c3ccc(OC)cc3)c2N)cc1	-6.1	5.8	0.2	-2.6	.
O=c1[nH]c2ccccc2nc1NCc1ccccc1	4.0	-24.8	-0.3	-0.8	.
COc1ccccc1C(=O)NC(=S)Nc1ccc(N2CCOCC2)c(Cl)c1	-1.9	6.6	-0.3	-0.3	.
C[C@H]1c2cccc(O)c2C(O)=C2C(=O)C3(O)C(O)=C(C(N)=O)C(=O)[C@@H](N(C)C)[C@@H]3[C@@H](O)[C@@H]21 (stereo not given in full)	32.2	-0.1	-1.1	7.5	.
O=C(O)COc1ccccc1C=NNc1ccc([N+](=O)[O-])cc1S(=O)(=O)Nc1ccc(Cl)cc1	44.3*	-5.9	0.4	1.9	42.8	ATG4B conf=63.7*
Cc1cc(C(=O)N/N=C\c2cc(C(C)(C)C)ccc2O)n[nH]1	46.8*	.	-0.1	0.3	55.0*
O=C(CN1C2=NCCN2c2ccccc21)c1ccc2c(c1)OCO2	6.2	0.8	0.7	2.1	.
COc1ccc(N=Nc2c(N)nn(C)c2N)cc1	6.5	17.7	-0.5	-5.5	.
c1ccc(-n2cnnc2SCc2cn3ccsc3n2)cc1	-9.1	0.2	0.6	2.8	.
COc1ccc(C)cc1NC(=O)CSc1nnc(COc2ccc(C)cc2)n1Cc1ccco1	-7.3	3.9	-1.2	0.0	.
CC(O)c1nc2ccccc2n1CCCc1ccccc1 (stereo not given)	-7.9	1.1	-0.4	1.1	.
SMILES	ATG4B inhibitor	UCH37 inh	Tb MetRS inh	Rin1-Abl PPI inh	PLA2 counter	others
O=C1Nc2ccc(F)cc2C12Nc1ccccc1-c1nnc(SCc3ccccc3)nc1O2 (stereo not given)	6.1	2.5	0.6	-4.1	.
CCC(C(=O)NCC1CCCO1)N(Cc1ccc(F)cc1)C(=O)CNS(=O)(=O)c1ccccc1 (stereo not given)	7.1	.	-0.8	-0.7	.
O=C(CCSCc1cccc(Cl)c1)NCCC1=CCCCC1	46.4*	0.1	0.1	-2.3	25.0
S=C(NCCc1ccc(Cl)cc1)NCc1ccccc1	64.0*	3.7	0.0	0.8	72.6*
NC(=O)C(c1ccc(Br)cc1)c1ccc(C(=O)c2ccccc2)cc1 (stereo not given)	-5.0	-0.4	0.1	-1.4	.
S=C(NCCc1cccc(Cl)c1)NCc1ccccc1	.	.	2.0	-0.1	.
CCN1CCN(c2nc3c(C)cccn3c(=O)c2/C=C(\C#N)S(=O)(=O)c2ccc(C)cc2)CC1	66.7*	-1.3	1.0	-5.4	68.2*
Cc1ccccc1C(=O)NN=Cc1ccccn1	.	1.5	.	.	.
CCN(c1ccc(OC)cc1)S(=O)(=O)N1CCCC(C(=O)NCc2ccccc2Br)C1 (stereo not given)	57.4*	2.3	-0.1	0.3	57.9*
CC1(c2nnc(-c3ccc(Cl)cc3)o2)CC(c2ccc([N+](=O)[O-])cc2)=NO1 (stereo not given)	-2.3	-1.6	-0.1	-1.2	.
O=c1nc(/C=C/c2ccccc2C(F)(F)F)cc(C(F)(F)F)[nH]1	44.7*	-8.4	0.2	2.0	59.4*
Cc1ccc(C)c(CNC(=O)Nc2ccccc2)c1	48.9*	0.5	0.9	-0.2	50.5*
COCCNC(=O)/C(C#N)=C/c1ccc(O)c([N+](=O)[O-])c1	0.9	19.8	0.1	0.6	.
Cc1ccc(OCCCN2CCOCC2)c([N+](=O)[O-])c1	2.8	.	-0.6	0.3	.
COc1ccc(-c2[nH]nc3c2C(c2ccc(OC(=O)N4CCOCC4)cc2)C(C#N)=C(N)O3)cc1 (stereo not given)	41.7*	4.4	.	.	44.0	ATG4B conf=75.9*
Cc1ccc(C)c(C(C)NC(=S)NCc2ccc(F)cc2)c1 (stereo not given)	48.7*	3.6	-0.3	3.6	50.3*
Cc1cc(OCC(=O)Nc2ccc(S(=O)(=O)NC3=NCCCCC3)cc2)c(C(C)C)cc1Cl	48.0*	3.8	-0.7	0.3	56.0*
COc1ccc2[nH]c(C(=O)N3CCc4ccccc4C3)c(C)c2c1	61.5*	-7.5	0.1	-0.1	64.4*
Oc1nc(Nc2ccc(Cl)cc2Cl)sc1/C=C1\C=Nc2ccccc21	78.3*	3.7	0.0	-1.9	23.4	ATG4B conf=22.2
Cc1ccc(S(=O)(=O)NCc2ccncc2)cc1C	1.0	-0.7	-0.5	-2.0	.
CCOC(=O)CCN1C(=O)c2ccccc2Sc2ncccc21	-2.1	3.4	-0.8	3.8	.
CCOc1ccc(C(=O)Nc2ccccc2-c2ccccc2)cc1Cl	45.2*	-1.9	0.2	-1.9	48.1
CCOc1cc(/C=C2\CCC/C(=C\c3cc(Cl)c(O)c(OCC)c3)C2=O)cc(Cl)c1O	44.4*	7.1	-0.9	-3.6	50.6*
Cc1ccc(-c2cc(-c3ccccc3[N+](=O)[O-])[nH]n2)c(O)c1	60.6*	5.5	-0.2	1.3	75.0*
CCCCn1c(NCc2ccccc2O)nc2ccccc21	-10.9	3.6	3.1	-5.0	.
COc1ccc2cc3cc(C(=O)N4CC(C)CC(C)C4)oc3nc2c1 (stereo not given)	49.2*	-136.2	0.2	-5.7	54.1*

Screening results (PubChem)
